Screens (PubChem)
An excerpt weighted towards active compounds, which were near 1.7% of everything screened.
PfGluPho inh – PfG6PD (Plasmodium falciparum) enzyme inhibition; 0.78% of 350,000 active; inhibition, % at 20 µM; PfGluPho enzyme, NADPH resazurin-diaphorase fluorescence; AID 504690;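 active = inhibition reaching at least a set limit at 20 µM in the primary screen, cut at about 59% in these data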
APJ antagonist – antagonists of human APJ apelin receptor; CHO-K1 APJ beta-arrestin complementation, luminescence; 0.32% of 330,000 active; inhibition, % at 20 µM;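 active = inhibition above about 40% at 20 µM, limit read from the data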;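 also: cells challenged with 10 nM apelin-13 agonist together with compound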
CCR6 antagonist – CCR6 (human) receptor antagonism | 0.49% of 340,000 active | CHO-K1 CCR6 PathHunter beta-arrestin, luminescence, CCL20-stimulated | inhibition, % at 20 µM;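 active = compounds whose inhibition of the agonist-driven luminescence signal at 20 µM reaches about 50%, limit read from the data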;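 also: cells stimulated with CCL20 at 14 nM final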
APJ ag – activates the human apelin receptor APJ. 0.11% of 330,000 active. P35414. activation, % at 20 µM. CHO-K1 APJ PathHunter beta-arrestin, luminescence; 0% DMSO wells, 100% apelin;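 active = activation more than six SD over the plate average, tested at 20 µM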
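Material: engineered CHO-K1 APJ arrestin reporter cells; amount: 1000 CHO-K1 reporter cells seeded per well; incubation: compound stimulation 90 min at 25 °C, detection 60 min; signal: luminescent beta-gal fragment complementation, chemiluminescent substrate; read-out basis: APJ agonist activity; controls: DMSO-only wells as negative, 10 nM Apelin-13 as positive control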
CXCR6 inh – CXCR6 (human) receptor inhibition; O00574; CHO-K1 PathHunter CXCR6 beta-arrestin, luminescence; inhibition, % at 20 µM; 0.36% of 360,000 active; AID 602244; in the data active = inhibition above about 34%, passing the limit was not always enough;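 also: antagonist mode with CXCL16 agonist at 10 nM final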
Target sequence (O00574 whole entry, looked up): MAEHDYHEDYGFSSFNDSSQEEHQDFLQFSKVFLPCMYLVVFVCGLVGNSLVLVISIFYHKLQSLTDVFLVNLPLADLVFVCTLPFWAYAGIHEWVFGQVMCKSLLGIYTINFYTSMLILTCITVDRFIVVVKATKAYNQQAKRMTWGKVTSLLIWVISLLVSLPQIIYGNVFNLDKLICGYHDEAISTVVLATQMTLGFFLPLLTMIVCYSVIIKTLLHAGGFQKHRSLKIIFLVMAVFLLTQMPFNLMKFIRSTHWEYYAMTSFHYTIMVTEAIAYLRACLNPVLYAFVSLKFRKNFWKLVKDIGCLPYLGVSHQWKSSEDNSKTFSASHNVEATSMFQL
B2AR ag – activates human beta-2 adrenergic receptor causing internalization. P07550. Am2.2-beta2AR cells, FAP receptor internalization, flow cytometry. response, % (concentration not given with the values). 0.43% of 340,000 active. AID 504454;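 active = response above a set limit, near 3 SD of response in nonfluorescent compounds, cut at about 42% in these data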
PfGluPho conf – confirmation of Plasmodium falciparum G6PD inhibitors | shares compounds with PfGluPho inh | recombinant PfGluPho, NADPH-diaphorase-resazurin fluorescence | inhibition, % at 20 µM | 34% of 2,400 active;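 active = inhibition of at least 50% at 20 µM in any single replicate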
Diaph ctr 10uM – counter-screen for P. falciparum G6PD inhibitors: diaphorase inhibitors, oxidizers; AID 504862; 39% of 820 active; diaphorase-coupled resazurin reduction, fluorescence, NADPH 10 uM; inhibition, % at 20 µM; shares compounds with PfGluPho inh;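 active = average inhibition reaching 50% or more with the compound at 20 µM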;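 also: resorufin red fluorescence formed as diaphorase reduces resazurin using NADPH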
Diaphorase 30uM – inhibits diaphorase or oxidizes, flagging false PfG6PD hits; shares compounds with PfGluPho inh; Diaphorase/resazurin coupled assay, resorufin fluorescence, 30 uM NADPH; inhibition, % at 20 µM; 29% of 820 active;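 active = inhibition averaging 50% or more, tested at 20 µM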
Numbers stand for hits; n = inactive; x = not tested or not shown.

SMILES	PfGluPho inh	APJ antagonist	CCR6 antagonist	APJ ag	CXCR6 inh	B2AR ag	PfGluPho conf	others
COc1ccc(OCC(=O)NCCNC(=O)c2cccnc2)cc1	n	n	n	n	n	n	x
N=c1c(C(=O)NC2CCCC2)cc2c(=O)n3ccccc3nc2n1C1CCCCC1	n	n	n	n	n	n	x
O=C(CN1C(=O)NC2(CCCC2)C1=O)N1CCCSC1=Nc1ccccc1	n	n	n	n	n	n	x
COc1ccccc1NS(=O)(=O)c1cc(NC(=O)C(C)C)ccc1N1CCCCC1	61	n	n	n	n	n	n
CCN(CC)c1ccc(N=C2C=CC(=O)C=C2NC(C)=O)cc1	120.6	x	n	x	n	x	99.4	Diaph ctr 10uM=95.4;Diaphorase 30uM=98.2
COc1ccccc1S(=O)(=O)n1cc(Cc2ccccc2)c(N)n1	76	n	n	n	n	n	n
Cn1c(CS/C(N)=N/N=C/c2ccccc2)c(Br)c(=O)n1-c1ccccc1	63.6	n	n	n	n	n	n
COc1cc(N)c2ncccc2c1OC	70.5	x	n	x	n	n	73.7	Diaph ctr 10uM=n;Diaphorase 30uM=n
Cc1[nH]c2ccccc2c1/C=N/NC(=O)c1cccc(S(=O)(=O)Nc2ccccc2Cl)c1	83.2	n	n	n	n	n	68.3	Diaph ctr 10uM=64.9;Diaphorase 30uM=n
OCc1ccccc1-c1cccc2nccn12	x	x	x	x	n	x	x
COc1ccc(-c2nnn(CC(=O)N(CCCO)C(C(=O)NC3CCCC3)c3ccc(F)cc3)n2)cc1 (stereo unspecified)	n	n	n	n	n	n	x
c1ccc2c(c1)CCN(c1nc3cc4c(cc3s1)OCCO4)C2	64	n	n	n	n	n	n
CNc1cccnc1C=NNC(N)=S	74	x	n	x	n	n	n
CCc1[nH]c(=S)c(C#N)c2c1CCCC2	66	n	n	n	n	n	n
Cc1cc(C)c(S(=O)(=O)N2CCN(C3CC(=O)N(c4ccccc4Cl)C3=O)CC2)c(C)c1 (stereo unspecified)	n	n	n	n	n	n	x
COc1ccc(CC(=O)Nc2sc3c(c2C(N)=O)CCCC3)cc1	n	n	n	n	n	n	x
COc1ccc(/C=C(\C#N)C(=O)Nc2cc(S(=O)(=O)N3CCOCC3)ccc2N2CCCC2)cc1	64	n	n	n	n	n	n
Cc1cccc(OCC(=O)N/N=C/c2cc([N+](=O)[O-])ccc2N2CCOCC2)c1	118	n	n	n	n	n	68	Diaph ctr 10uM=57;Diaphorase 30uM=59
COc1ccc2[nH]cc(CCNC(=O)c3ccc4ccccc4n3)c2c1	62.3	n	n	n	n	n	n
CC1CCC(C(C)C)C(OC(=O)Cn2c(-c3ccc(Br)cc3)[n+](C)c3ccccc32)C1 (stereo unspecified)	n	n	n	n	n	n	x
CC(=O)OCCN(C)c1cc(SC(C)C)c2nonc2c1[N+](=O)[O-]	n	n	n	n	n	n	x
COc1ccc2oc(C)c(C(=O)c3ccc([N+](=O)[O-])cc3)c2c1	67	n	n	n	n	n	n
COCC(=O)Nc1nnc(COc2ccc(Cl)cc2)s1	n	n	n	n	n	n	x
CCn1ncc([N+](=O)[O-])c1C(=O)N1CCc2ccccc2C1	n	n	n	n	n	n	x
CCOC(=O)C1CCN(C(=O)COC(=O)c2ccccc2OCC)CC1	n	n	n	n	n	n	x
SMILES	PfGluPho inh	APJ antagonist	CCR6 antagonist	APJ ag	CXCR6 inh	B2AR ag	PfGluPho conf	others
Cc1cccc(C)c1OCc1nnc(NC(=O)CSc2ccc(Cl)cc2)s1	n	n	n	n	n	n	x
Cc1ccc(S(=O)(=O)NC[C@H]2O[C@@H](n3cnc4c(N)ncnc43)[C@H](O)[C@@H]2O)cc1	x	x	x	x	n	x	x
Cc1ccc(S(=O)(=O)/N=C2\C=C(Nc3cccc(C(=O)O)c3)C(=O)c3ccccc32)cc1	67	n	n	n	n	n	69	Diaph ctr 10uM=89;Diaphorase 30uM=86
COc1ccc(OC)c(CN2CCN(C(=O)[C@@H](NC(=O)c3cccc(C)c3)C(C)C)CC2)c1	n	n	n	n	n	n	x
O=c1[nH]nc(CNc2ccc(O)cc2)c2ccccc12	59	n	n	n	n	n	48	Diaph ctr 10uM=n;Diaphorase 30uM=n
NC(=O)c1ccccc1OCC(=O)c1ccc(Cl)cc1	n	n	n	n	n	n	x
CCOc1ccccc1/C=N/NC(=O)c1cccc(S(=O)(=O)N(CC)CC)c1	110.4	n	n	n	n	n	60.5	Diaph ctr 10uM=63.9;Diaphorase 30uM=53.5
Cc1ccccc1OCC(=O)OC(C)C(=O)NC1CCCC1 (stereo unspecified)	n	n	n	n	n	n	x
Cc1ccc(N/C(N)=N/c2nc3c(c(=O)[nH]2)CCCC3)c(C)c1	n	n	n	n	n	n	x
O=C1Nc2cc(C(=O)NCCCN3CCCC3)ccc2S/C1=C/c1cccc(Cl)c1	61	x	x	x	n	x	79	Diaph ctr 10uM=n;Diaphorase 30uM=n
C=CCSc1nc2sc3c(c2c(=O)n1CC)CCc1ccccc1-3	84.4	n	n	n	n	n	50.6	Diaph ctr 10uM=n;Diaphorase 30uM=n
CN(C)c1ccc(C(=S)N2CCN(c3ccc([N+](=O)[O-])cc3)CC2)cc1	60	n	n	n	n	n	n
Cc1c(C(=O)N(Cc2ccccc2Cl)C2CCS(=O)(=O)C2)oc2ccccc12 (stereo unspecified)	96	n	n	n	n	n	57	Diaph ctr 10uM=59;Diaphorase 30uM=n
O=C(Nc1nc2ccccc2s1)C1CCN(S(=O)(=O)c2cc([N+](=O)[O-])ccc2Cl)CC1	n	n	n	n	n	n	x
CN(C)S(=O)(=O)c1cccc(NC(=O)C2Cc3ccccc3CN2C(=O)c2ccccc2)c1 (stereo unspecified)	n	n	n	n	n	n	x
C/C(Cn1nnc([N+](=O)[O-])n1)=N\NC(=O)c1ccccc1O	67	n	n	n	n	n	75	Diaph ctr 10uM=n;Diaphorase 30uM=n
CC(=O)Nc1ccc(S(=O)(=O)N[C@@H](C)C(=O)OCC(=O)NC2CCCC2)cc1	n	n	n	n	n	n	x
COC1=CC(=O)c2c(ccc3ncnc(N)c23)C1=O	127	x	n	x	n	n	108	Diaph ctr 10uM=99;Diaphorase 30uM=100
CCn1c(SCc2nc3ccccc3[nH]2)nnc1-c1cnccn1	66.8	n	n	n	n	n	n
COc1cc(NCCCn2cnc(C(=O)Nc3ccc(C)c(C)c3)n2)cc(OC)c1OC	73.5	x	n	x	n	n	61.4	Diaph ctr 10uM=n;Diaphorase 30uM=n
Cc1cccc(C(=O)Nc2cccc(C(=O)N/N=C/c3ccncc3)c2)c1	n	n	n	n	n	n	x
COc1cc2[nH]c(=O)n(CCC(=O)N3CCc4ccccc4C3)c(=O)c2cc1OC	n	n	n	n	n	n	x
COc1cc(NC(=O)COC(=O)c2cnccn2)c(C)cc1[N+](=O)[O-]	n	n	n	n	n	n	x
